Source: ChEMBL document CHEMBL3124809, “Back pocket flexibility provides group II p21-activated kinase (PAK) selectivity for type I 1/2 kinase inhibitors” (J Med Chem, 2014)

What was measured:
[1] = target: T1, Serine/threonine-protein kinase PAK 4 (Homo sapiens, UniProt O96013); test: Binding affinity to N-terminal GST-tagged recombinant human PAK4 kinase domain expressed in Escherichia coli using KKRNRRLSVA as substrate preincubated for 10 mins followed by ATP addition measured after 60 mins by FRET-based Z'Lyte assay
Target sequence in this assay (O96013 whole entry, the tested form may be a part): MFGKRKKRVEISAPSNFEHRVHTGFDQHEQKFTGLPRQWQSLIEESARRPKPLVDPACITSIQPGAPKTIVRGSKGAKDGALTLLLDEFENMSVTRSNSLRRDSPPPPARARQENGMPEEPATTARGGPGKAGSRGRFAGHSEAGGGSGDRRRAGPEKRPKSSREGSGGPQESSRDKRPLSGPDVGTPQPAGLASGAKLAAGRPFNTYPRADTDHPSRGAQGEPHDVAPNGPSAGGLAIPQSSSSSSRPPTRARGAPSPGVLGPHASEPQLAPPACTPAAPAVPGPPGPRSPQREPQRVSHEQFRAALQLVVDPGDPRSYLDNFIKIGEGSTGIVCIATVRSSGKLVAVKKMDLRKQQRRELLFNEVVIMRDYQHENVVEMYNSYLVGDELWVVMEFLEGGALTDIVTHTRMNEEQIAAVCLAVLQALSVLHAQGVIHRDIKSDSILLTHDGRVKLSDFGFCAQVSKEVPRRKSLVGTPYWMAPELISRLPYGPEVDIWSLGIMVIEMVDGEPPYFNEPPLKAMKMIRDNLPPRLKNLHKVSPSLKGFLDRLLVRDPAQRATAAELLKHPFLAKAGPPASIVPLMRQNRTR

[2] = target: Serine/threonine-protein kinase PAK 1 (Homo sapiens, UniProt Q13153); test: Binding affinity to N-terminal GST-His-tagged recombinant human PAK1 kinase domain expressed in Escherichia coli BL21 using KKRNRRLSVA as sustrate preincubated for 10 mins followed by ATP addition measured after 60 mins by FRET-based Z'Lyte assay
Chain of Serine/threonine-protein kinase PAK 1 (Q13153 whole entry, the tested form may be a part): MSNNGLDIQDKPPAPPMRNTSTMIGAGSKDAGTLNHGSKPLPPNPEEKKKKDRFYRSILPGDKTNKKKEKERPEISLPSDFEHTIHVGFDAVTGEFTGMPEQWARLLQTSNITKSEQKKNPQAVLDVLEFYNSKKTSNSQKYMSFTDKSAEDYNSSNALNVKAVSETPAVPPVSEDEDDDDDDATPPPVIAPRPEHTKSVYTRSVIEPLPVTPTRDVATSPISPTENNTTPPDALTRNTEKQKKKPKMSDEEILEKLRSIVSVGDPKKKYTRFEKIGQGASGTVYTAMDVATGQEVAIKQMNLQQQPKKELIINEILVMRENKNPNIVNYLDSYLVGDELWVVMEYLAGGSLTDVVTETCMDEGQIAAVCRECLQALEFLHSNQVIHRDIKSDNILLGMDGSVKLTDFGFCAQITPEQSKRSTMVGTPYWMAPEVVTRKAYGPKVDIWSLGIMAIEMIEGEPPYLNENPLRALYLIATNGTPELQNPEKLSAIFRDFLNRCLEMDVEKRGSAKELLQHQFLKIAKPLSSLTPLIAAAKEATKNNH

[3] = Cytotoxicity against human MDA-MB-436 cells assessed as reduction in cell viability after 24 to 48 hrs by Celltiter-glo luminescence assay; assay type: functional, cell-based
Summary of the method: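 Cells sparsely plated in 96-well plates and allowed to adhere, then given DMSO or compound (0.1, 1, 10, 50 μM) for 24 and 48 h. Metabolically active cells quantified by CellTiter-Glo luminescence. MDA-MB-436 grown in DMEM/10% FBS; MCF10A PIK3CA (one endogenous H1047R allele) in DMEM/F12 with 5% horse serum, insulin, hydrocortisone.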

[4] = target: Mitogen-activated protein kinase kinase kinase kinase 4 (Homo sapiens) (UniProt O95819); test: Inhibition of MAP4K4 (unknown origin) at 1 uM
Chain of Mitogen-activated protein kinase kinase kinase kinase 4 (Homo sapiens) (O95819 2-1239 limits assumed): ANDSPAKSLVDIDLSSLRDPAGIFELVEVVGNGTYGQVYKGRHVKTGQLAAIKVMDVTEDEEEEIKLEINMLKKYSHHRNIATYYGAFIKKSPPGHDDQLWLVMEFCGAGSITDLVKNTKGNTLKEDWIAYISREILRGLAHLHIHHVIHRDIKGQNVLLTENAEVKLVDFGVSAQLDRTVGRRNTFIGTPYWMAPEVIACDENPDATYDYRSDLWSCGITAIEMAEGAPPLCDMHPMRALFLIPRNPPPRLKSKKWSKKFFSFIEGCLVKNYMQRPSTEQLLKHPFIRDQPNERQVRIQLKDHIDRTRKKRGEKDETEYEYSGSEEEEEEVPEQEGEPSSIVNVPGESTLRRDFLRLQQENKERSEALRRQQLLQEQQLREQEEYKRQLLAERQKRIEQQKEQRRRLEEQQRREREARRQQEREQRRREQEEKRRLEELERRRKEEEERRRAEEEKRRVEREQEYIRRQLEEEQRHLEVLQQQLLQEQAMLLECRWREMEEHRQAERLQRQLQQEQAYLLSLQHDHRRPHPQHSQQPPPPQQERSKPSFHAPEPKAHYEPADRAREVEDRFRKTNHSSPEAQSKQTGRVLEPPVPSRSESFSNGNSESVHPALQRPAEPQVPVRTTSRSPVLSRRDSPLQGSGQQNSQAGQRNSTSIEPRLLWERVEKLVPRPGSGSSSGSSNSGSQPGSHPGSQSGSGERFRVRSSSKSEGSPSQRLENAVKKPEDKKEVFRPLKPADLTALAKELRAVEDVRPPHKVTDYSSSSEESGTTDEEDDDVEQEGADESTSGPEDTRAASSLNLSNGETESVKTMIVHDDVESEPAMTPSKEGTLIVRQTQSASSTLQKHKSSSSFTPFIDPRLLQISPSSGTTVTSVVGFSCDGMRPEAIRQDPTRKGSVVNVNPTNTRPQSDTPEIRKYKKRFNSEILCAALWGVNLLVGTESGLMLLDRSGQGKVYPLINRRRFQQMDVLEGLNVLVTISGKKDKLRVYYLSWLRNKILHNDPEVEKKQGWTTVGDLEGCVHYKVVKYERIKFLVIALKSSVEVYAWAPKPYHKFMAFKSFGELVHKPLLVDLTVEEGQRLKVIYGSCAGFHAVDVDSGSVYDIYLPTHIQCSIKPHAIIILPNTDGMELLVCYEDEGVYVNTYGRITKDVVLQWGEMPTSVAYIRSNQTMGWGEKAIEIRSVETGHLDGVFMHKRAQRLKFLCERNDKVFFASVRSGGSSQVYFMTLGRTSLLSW

[5] = target: Mitogen-activated protein kinase kinase kinase kinase 5 (Homo sapiens) (UniProt Q9Y4K4); test: Inhibition of KHS1 (unknown origin) at 1 uM
Chain of Mitogen-activated protein kinase kinase kinase kinase 5 (Homo sapiens) (Q9Y4K4 whole entry, looked up): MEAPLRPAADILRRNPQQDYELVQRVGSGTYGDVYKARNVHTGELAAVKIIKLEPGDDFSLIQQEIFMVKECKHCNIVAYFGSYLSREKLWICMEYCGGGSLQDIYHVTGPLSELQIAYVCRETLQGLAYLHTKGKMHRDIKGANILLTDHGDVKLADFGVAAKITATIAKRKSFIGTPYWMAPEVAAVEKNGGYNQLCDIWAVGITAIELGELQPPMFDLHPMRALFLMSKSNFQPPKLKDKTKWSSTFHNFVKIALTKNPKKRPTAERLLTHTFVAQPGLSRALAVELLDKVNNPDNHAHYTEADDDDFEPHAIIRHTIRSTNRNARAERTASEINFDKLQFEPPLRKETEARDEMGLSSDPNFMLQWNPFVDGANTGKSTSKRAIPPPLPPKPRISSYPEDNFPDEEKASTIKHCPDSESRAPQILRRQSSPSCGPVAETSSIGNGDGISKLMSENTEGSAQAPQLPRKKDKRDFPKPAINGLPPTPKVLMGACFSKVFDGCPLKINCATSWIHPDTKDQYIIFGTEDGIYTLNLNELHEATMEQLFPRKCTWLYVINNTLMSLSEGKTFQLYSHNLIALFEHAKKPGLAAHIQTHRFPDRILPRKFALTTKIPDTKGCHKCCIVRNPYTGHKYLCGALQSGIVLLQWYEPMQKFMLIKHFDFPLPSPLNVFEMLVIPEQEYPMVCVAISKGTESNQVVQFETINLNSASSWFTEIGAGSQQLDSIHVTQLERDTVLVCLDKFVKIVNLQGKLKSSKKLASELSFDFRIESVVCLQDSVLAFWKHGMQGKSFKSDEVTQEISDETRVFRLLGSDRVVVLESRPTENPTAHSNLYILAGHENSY

[6] = target: T2, Tyrosine-protein kinase JAK3 (Homo sapiens) (UniProt P52333); test: Inhibition of JAK3 (unknown origin) at 1 uM
T2 sequence (whole entry): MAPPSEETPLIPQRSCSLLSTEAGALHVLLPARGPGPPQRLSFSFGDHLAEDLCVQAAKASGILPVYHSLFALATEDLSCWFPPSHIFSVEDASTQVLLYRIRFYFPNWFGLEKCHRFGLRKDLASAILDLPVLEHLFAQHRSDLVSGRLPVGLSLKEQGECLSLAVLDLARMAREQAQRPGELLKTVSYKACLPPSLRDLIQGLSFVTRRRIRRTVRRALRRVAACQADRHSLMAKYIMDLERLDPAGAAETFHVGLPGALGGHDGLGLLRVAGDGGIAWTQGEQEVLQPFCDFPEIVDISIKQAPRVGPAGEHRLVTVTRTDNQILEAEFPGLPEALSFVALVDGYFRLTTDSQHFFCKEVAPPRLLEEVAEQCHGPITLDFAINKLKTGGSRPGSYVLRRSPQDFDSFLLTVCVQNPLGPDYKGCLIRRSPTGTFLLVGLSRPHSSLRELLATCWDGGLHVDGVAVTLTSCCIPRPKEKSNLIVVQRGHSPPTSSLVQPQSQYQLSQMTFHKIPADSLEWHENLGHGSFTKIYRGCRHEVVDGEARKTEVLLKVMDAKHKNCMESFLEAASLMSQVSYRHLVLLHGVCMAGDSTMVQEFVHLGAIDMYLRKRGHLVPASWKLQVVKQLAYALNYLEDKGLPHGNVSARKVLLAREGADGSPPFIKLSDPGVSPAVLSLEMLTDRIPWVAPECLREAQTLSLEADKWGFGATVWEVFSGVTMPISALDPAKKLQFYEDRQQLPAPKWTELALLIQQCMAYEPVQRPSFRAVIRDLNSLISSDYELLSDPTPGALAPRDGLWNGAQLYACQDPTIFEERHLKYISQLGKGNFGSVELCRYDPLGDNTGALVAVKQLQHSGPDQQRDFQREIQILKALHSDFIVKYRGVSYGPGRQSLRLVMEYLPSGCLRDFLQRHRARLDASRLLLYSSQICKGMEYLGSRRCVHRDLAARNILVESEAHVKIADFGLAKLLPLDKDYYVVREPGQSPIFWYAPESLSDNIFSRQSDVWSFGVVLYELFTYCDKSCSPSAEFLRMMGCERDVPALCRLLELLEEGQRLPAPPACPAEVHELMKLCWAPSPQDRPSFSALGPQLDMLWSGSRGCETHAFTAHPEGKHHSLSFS

[7] = target: Mitogen-activated protein kinase kinase kinase 14 (Homo sapiens) (UniProt Q99558); test: Inhibition of NIK (unknown origin) at 1 uM
[8] = target: Misshapen-like kinase 1 (Homo sapiens) (UniProt Q8N4C8); test: Inhibition of MINK1 (unknown origin) at 1 uM
Chain of Misshapen-like kinase 1 (Homo sapiens) (Q8N4C8 whole entry, looked up): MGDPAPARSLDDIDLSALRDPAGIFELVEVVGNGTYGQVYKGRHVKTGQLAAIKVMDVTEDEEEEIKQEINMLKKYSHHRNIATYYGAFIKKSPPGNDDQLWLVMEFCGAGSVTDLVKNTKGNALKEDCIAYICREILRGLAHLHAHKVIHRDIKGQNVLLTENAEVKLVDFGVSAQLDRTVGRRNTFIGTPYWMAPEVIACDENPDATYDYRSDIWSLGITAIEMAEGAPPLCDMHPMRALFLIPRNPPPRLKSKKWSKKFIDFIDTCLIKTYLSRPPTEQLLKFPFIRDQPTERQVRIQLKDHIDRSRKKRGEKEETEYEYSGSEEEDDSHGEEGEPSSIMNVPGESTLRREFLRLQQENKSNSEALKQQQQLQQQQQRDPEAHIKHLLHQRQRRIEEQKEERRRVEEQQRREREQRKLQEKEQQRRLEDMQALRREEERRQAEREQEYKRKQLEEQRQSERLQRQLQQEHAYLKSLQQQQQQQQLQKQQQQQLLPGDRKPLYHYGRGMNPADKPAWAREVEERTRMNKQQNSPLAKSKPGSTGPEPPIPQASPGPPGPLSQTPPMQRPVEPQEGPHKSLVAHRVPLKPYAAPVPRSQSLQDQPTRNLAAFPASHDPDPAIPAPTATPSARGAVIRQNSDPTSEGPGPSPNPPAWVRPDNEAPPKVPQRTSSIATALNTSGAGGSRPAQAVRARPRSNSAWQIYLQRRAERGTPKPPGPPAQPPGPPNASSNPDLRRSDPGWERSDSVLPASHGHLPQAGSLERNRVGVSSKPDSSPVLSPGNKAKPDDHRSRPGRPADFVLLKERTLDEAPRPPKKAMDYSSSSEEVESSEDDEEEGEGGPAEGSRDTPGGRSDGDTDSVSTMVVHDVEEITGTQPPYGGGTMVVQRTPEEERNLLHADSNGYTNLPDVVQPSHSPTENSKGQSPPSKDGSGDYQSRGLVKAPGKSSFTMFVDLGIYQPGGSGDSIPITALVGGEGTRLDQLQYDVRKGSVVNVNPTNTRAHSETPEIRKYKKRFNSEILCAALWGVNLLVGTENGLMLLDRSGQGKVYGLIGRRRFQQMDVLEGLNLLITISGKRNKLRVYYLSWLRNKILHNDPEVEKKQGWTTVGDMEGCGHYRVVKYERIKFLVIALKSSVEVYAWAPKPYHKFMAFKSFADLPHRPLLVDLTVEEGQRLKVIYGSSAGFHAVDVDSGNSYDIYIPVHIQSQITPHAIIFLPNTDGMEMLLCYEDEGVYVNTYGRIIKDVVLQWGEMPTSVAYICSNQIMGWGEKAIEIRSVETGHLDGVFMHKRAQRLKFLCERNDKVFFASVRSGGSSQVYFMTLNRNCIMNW

[9] = target: T1, Serine/threonine-protein kinase PAK 4; test: Inhibition of PAK4 (unknown origin) at 1 uM
Target sequence in this assay (O96013 whole entry, looked up, the tested form may be a part): as the sequence (O96013 whole entry, the tested form may be a part) above

Compound | Ki [1] | Ki [2] | further results
Cc1nc2ccc(C#CC(C)(O)CO)cc2n1-c1ncnc(N)n1 (racemic) | > 2900 nM | > 4.5 µM | 
Cc1nc2ccc(C#CC(C)(O)c3ncccn3)cc2n1-c1ncnc(N)n1 (racemic) | > 2900 nM | > 4.5 µM | 
Cc1nc2ccc(C#C[C@@](C)(O)c3nccs3)cc2n1-c1ncnc(N)n1 | 600 nM | > 4.5 µM | 
CC(C)(O)C#Cc1ccc2cnn(-c3ccnc(N)n3)c2c1 | 120 nM | > 4.5 µM | 
Cc1nc2ccc(C#CC3(O)CCCOC3)cc2n1-c1ncnc(N)n1 (racemic) | > 2900 nM | > 4.5 µM | 
Cc1nc(Nc2n[nH]c3c2CN(C(=O)N[C@H](CN(C)C)c2ccccc2)C3(C)C)c2sccc2n1 [PF-03758309] |  |  | IC50 [3]: 0.79 nM
Cc1nc2ccc(C#CC3(O)CCCCC3)cc2n1-c1ncnc(N)n1 | 68 nM |  | inhibition [4]: 4%; inhibition [5]: 44%; inhibition [6]: -2%; inhibition [7]: 56%; inhibition [8]: 6%; inhibition [9]: 91%
Cc1nc2ccc(C#CC(C)(C)O)cc2n1-c1ncnc(N)n1 | 500 nM | 15.3 µM | inhibition [4]: 31%; inhibition [5]: 81%; inhibition [6]: 2%; inhibition [7]: 68%; inhibition [8]: 27%; inhibition [9]: 34%
Cc1nc2ccc(C#C[C@@]3(O)C[C@@H]4CC[C@H]3C4)cc2n1-c1ncnc(N)n1 (racemic) | 190 nM | > 4.5 µM | 
